Assay results: ChEMBL document CHEMBL1649231, “In vitro activities of panduratin A against clinical Staphylococcus strains” (2009)
Values after ≈ are worked out from the molar mass of the structure shown.

Columns and labels:
Type in all cases: functional
[1] = test system: Staphylococcus haemolyticus; assay: Antimicrobial activity against methicillin-resistant coagulase-negative Staphylococcus haemolyticus after 24 hrs by broth microdilution method
Summary of the method: (§1)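 Clinical isolates came from blood, body fluids, genital secretions, pus or sputum, identified conventionally or by Vitek. MICs were run by CLSI M7-A6 broth microdilution in Mueller-Hinton broth with 5 × 10^5 CFU/ml inoculum. Agents were twofold serially diluted, starting from 10% DMSO. Drug-free and uninoculated controls were included. Plates were incubated aerobically at 37°C for 24 h; MIC is the lowest concentration giving no visible growth.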

[2] = test system: Mammaliicoccus sciuri; assay: Antimicrobial activity against methicillin-resistant coagulase-negative Staphylococcus sciuri after 24 hrs by broth microdilution method; summary of the method: as §1
[3] = test system: Staphylococcus haemolyticus; assay: Bactericidal activity against methicillin-resistant coagulase-negative Staphylococcus haemolyticus after 24 hrs by plate counting method; details: Staphylococcus haemolyticus, 24 h
[4] = test system: Mammaliicoccus sciuri; assay: Antimicrobial activity against methicillin-susceptible coagulase-negative Staphylococcus sciuri after 24 hrs by broth microdilution method; summary of the method: as §1
[5] = test system: Mammaliicoccus sciuri; assay: Bactericidal activity against methicillin-susceptible coagulase-negative Staphylococcus sciuri after 24 hrs by plate counting method
Summary of the method: (§2)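 Clinical staphylococcal isolates from patient body fluids, blood, genital secretions, pus or sputum; species by conventional methods or Vitek. Twofold dilutions in Mueller-Hinton broth, inoculum 5 × 10^5 CFU/ml, 37°C aerobic 24 h (CLSI M7-A6 microdilution). About 100 μl from each well without visible growth spread on MHA; 37°C 24 h. MBC = lowest concentration giving no growth on agar.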

[6] = test system: Staphylococcus hominis; assay: Bactericidal activity against methicillin-susceptible coagulase-negative Staphylococcus hominis after 24 hrs by plate counting method; summary of the method: as §2
[7] = test system: Staphylococcus epidermidis; assay: Antimicrobial activity against methicillin-resistant coagulase-negative Staphylococcus epidermidis after 24 hrs by broth microdilution method; summary of the method: as §1
[8] = test system: Staphylococcus aureus; assay: Bactericidal activity against methicillin-susceptible Staphylococcus aureus after 24 hrs by plate counting method; summary of the method: as §2
[9] = test system: Staphylococcus simulans; assay: Bactericidal activity against methicillin-resistant coagulase-negative Staphylococcus simulans after 24 hrs by plate counting method; details: Staphylococcus simulans, 24 h; summary of the method: as §2
[10] = test system: Staphylococcus aureus; assay: Bactericidal activity against methicillin-resistant Staphylococcus aureus after 24 hrs by plate counting method
[11] = test system: Staphylococcus hominis; assay: Antimicrobial activity against methicillin-resistant coagulase-negative Staphylococcus hominis after 24 hrs by broth microdilution method; summary of the method: as §1
[12] = test system: Mammaliicoccus sciuri; assay: Bactericidal activity against methicillin-resistant coagulase-negative Staphylococcus sciuri after 24 hrs by plate counting method; details: Mammaliicoccus sciuri, 24 h; summary of the method: as §2
[13] = test system: Staphylococcus hominis; assay: Antimicrobial activity against methicillin-susceptible coagulase-negative Staphylococcus hominis after 24 hrs by broth microdilution method; summary of the method: as §1
[14] = test system: Staphylococcus simulans; assay: Bactericidal activity against methicillin-susceptible coagulase-negative Staphylococcus simulans after 24 hrs by plate counting method; summary of the method: as §2
[15] = test system: Staphylococcus epidermidis; assay: Antimicrobial activity against methicillin-susceptible coagulase-negative Staphylococcus epidermidis after 24 hrs by broth microdilution method; summary of the method: as §1
[16] = test system: Staphylococcus epidermidis; assay: Bactericidal activity against methicillin-susceptible coagulase-negative Staphylococcus epidermidis after 24 hrs by plate counting method; summary of the method: as §2
[17] = test system: Staphylococcus aureus; assay: Antimicrobial activity against methicillin-susceptible Staphylococcus aureus after 24 hrs by broth microdilution method; summary of the method: as §1
[18] = test system: Staphylococcus haemolyticus; assay: Bactericidal activity against methicillin-susceptible coagulase-negative Staphylococcus haemolyticus after 24 hrs by plate counting method; summary of the method: as §2
[19] = test system: Staphylococcus hominis; assay: Bactericidal activity against methicillin-resistant coagulase-negative Staphylococcus hominis after 24 hrs by plate counting method; details: Staphylococcus hominis, 24 h
[20] = test system: Staphylococcus haemolyticus; assay: Antimicrobial activity against methicillin-susceptible coagulase-negative Staphylococcus haemolyticus after 24 hrs by broth microdilution method; summary of the method: as §1
[21] = test system: Staphylococcus epidermidis; assay: Bactericidal activity against methicillin-resistant coagulase-negative Staphylococcus epidermidis after 24 hrs by plate counting method; details: Staphylococcus epidermidis, 24 h
[22] = test system: Staphylococcus simulans; assay: Antimicrobial activity against methicillin-resistant coagulase-negative Staphylococcus simulans after 24 hrs by broth microdilution method; summary of the method: as §1
[23] = test system: Staphylococcus simulans; assay: Antimicrobial activity against methicillin-susceptible coagulase-negative Staphylococcus simulans after 24 hrs by broth microdilution method; summary of the method: as §1
[24] = test system: Staphylococcus aureus; assay: Antimicrobial activity against methicillin-resistant Staphylococcus aureus after 24 hrs by broth microdilution method; summary of the method: as §1

Question: How did the MIC50 [1] turn out when Cc1ccc(C(C)C)c(O)c1 [THYMOL] was run?
Answer: The MIC50 was 64 µg/mL (≈ 426 µM).

Question: And the MIC90 [1]?
Answer: Its MIC90 is 128 µg/mL (≈ 852 µM).

Question: And the MIC50 [2]?
Answer: Its MIC50 is 64 µg/mL (≈ 426 µM).

Question: What about the MIC90 [2] of the same compound?
Answer: The MIC90 was 128 µg/mL (≈ 852 µM).

Question: And the MBC [3]?
Answer: Its MBC is 64 µg/mL (≈ 426 µM).

Question: And the MIC50 [4]?
Answer: The MIC50 was 64 µg/mL (≈ 426 µM).

Question: And the MIC90 [4]?
Answer: Its MIC90 is 64 µg/mL (≈ 426 µM).

Question: What about the MBC50 [5] of the same compound?
Answer: The MBC50 was 256 µg/mL (≈ 1700 µM).

Question: And the MBC90 [5]?
Answer: The MBC90 was 512 µg/mL (≈ 3410 µM).

Question: And the MBC ([5]; Mammaliicoccus sciuri, 24 h)?
Answer: Its MBC is 64 µg/mL (≈ 426 µM).

Question: And the MBC50 [6]?
Answer: The MBC50 was 256 µg/mL (≈ 1700 µM).

Question: What about the MBC90 [6] of the same compound?
Answer: The MBC90 was 512 µg/mL (≈ 3410 µM).

Question: What about the MBC ([6]; Staphylococcus hominis, 24 h) of the same compound?
Answer: The MBC was 64 µg/mL (≈ 426 µM).

Question: What about the MIC50 [7] of the same compound?
Answer: The MIC50 was 64 µg/mL (≈ 426 µM).

Question: And the MIC90 [7]?
Answer: The MIC90 was 128 µg/mL (≈ 852 µM).

Question: What about the MBC50 [8] of the same compound?
Answer: The MBC50 was 256 µg/mL (≈ 1700 µM).

Question: And the MBC90 [8]?
Answer: Its MBC90 is 512 µg/mL (≈ 3410 µM).

Question: What about the MBC ([8]; Staphylococcus aureus, 24 h) of the same compound?
Answer: The MBC was 128 µg/mL (≈ 852 µM).

Question: What about the MBC [9] of the same compound?
Answer: The MBC was 64 µg/mL (≈ 426 µM).

Question: And the MBC50 [10]?
Answer: The MBC50 was 512 µg/mL (≈ 3410 µM).

Question: What about the MBC ([10]; Staphylococcus aureus, 24 h) of the same compound?
Answer: Its MBC is 256 µg/mL (≈ 1700 µM).

Question: And the MIC50 [11]?
Answer: The MIC50 was 64 µg/mL (≈ 426 µM).

Question: And the MIC90 [11]?
Answer: Its MIC90 is 128 µg/mL (≈ 852 µM).

Question: And the MBC [12]?
Answer: The MBC was 64 µg/mL (≈ 426 µM).

Question: And the MIC50 [13]?
Answer: The MIC50 was 64 µg/mL (≈ 426 µM).

Question: What about the MIC90 [13] of the same compound?
Answer: The MIC90 was 64 µg/mL (≈ 426 µM).

Question: And the MBC50 [14]?
Answer: The MBC50 was 256 µg/mL (≈ 1700 µM).

Question: What about the MBC90 [14] of the same compound?
Answer: Its MBC90 is 512 µg/mL (≈ 3410 µM).

Question: What about the MBC ([14]; Staphylococcus simulans, 24 h) of the same compound?
Answer: The MBC was 64 µg/mL (≈ 426 µM).

Question: What about the MIC50 [15] of the same compound?
Answer: The MIC50 was 64 µg/mL (≈ 426 µM).

Question: And the MIC90 [15]?
Answer: The MIC90 was 64 µg/mL (≈ 426 µM).

Question: And the MBC50 [16]?
Answer: Its MBC50 is 256 µg/mL (≈ 1700 µM).

Question: And the MBC90 [16]?
Answer: Its MBC90 is 512 µg/mL (≈ 3410 µM).

Question: What about the MBC ([16]; Staphylococcus epidermidis, 24 h) of the same compound?
Answer: Its MBC is 64 µg/mL (≈ 426 µM).

Question: What about the MIC50 [17] of the same compound?
Answer: Its MIC50 is 128 µg/mL (≈ 852 µM).

Question: What about the MIC90 [17] of the same compound?
Answer: The MIC90 was 128 µg/mL (≈ 852 µM).

Question: What about the MBC50 [18] of the same compound?
Answer: The MBC50 was 256 µg/mL (≈ 1700 µM).

Question: What about the MBC90 [18] of the same compound?
Answer: The MBC90 was 512 µg/mL (≈ 3410 µM).

Question: What about the MBC ([18]; Staphylococcus haemolyticus, 24 h) of the same compound?
Answer: Its MBC is 64 µg/mL (≈ 426 µM).

Question: What about the MBC [19] of the same compound?
Answer: The MBC was 64 µg/mL (≈ 426 µM).

Question: What about the MIC50 [20] of the same compound?
Answer: Its MIC50 is 64 µg/mL (≈ 426 µM).

Question: And the MIC90 [20]?
Answer: The MIC90 was 64 µg/mL (≈ 426 µM).

Question: What about the MBC [21] of the same compound?
Answer: The MBC was 64 µg/mL (≈ 426 µM).

Question: And the MIC50 [22]?
Answer: Its MIC50 is 64 µg/mL (≈ 426 µM).

Question: And the MIC90 [22]?
Answer: Its MIC90 is 128 µg/mL (≈ 852 µM).

Question: And the MIC50 [23]?
Answer: Its MIC50 is 64 µg/mL (≈ 426 µM).

Question: And the MIC90 [23]?
Answer: Its MIC90 is 64 µg/mL (≈ 426 µM).

Question: What about the MIC50 [24] of the same compound?
Answer: The MIC50 was 128 µg/mL (≈ 852 µM).

Question: And the MIC90 [24]?
Answer: The MIC90 was 128 µg/mL (≈ 852 µM).
